From ChEMBL document CHEMBL1821621, “Isolation and biological evaluation of jatrophane diterpenoids from Euphorbia dendroides” (J Nat Prod, 2011)

Assays:
[1] = target: T1, ATP-dependent translocase ABCB1 (Homo sapiens, UniProt P08183); test: Reversal of MDR1-mediated paclitaxel resistance in multidrug resistant human NCI-H460 cells assessed as combination index at 1 uM after 72 hrs by SRB assay; assay type: cell-based; details: nci-h460, 72 h
How it was run: (§1)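 Resistant NCI-H460/R cells received 1, 2.5 or 5 μM compound simultaneously with 0.0055 μM paclitaxel for 72 h. Growth was read by SRB assay. Relative reversion = IC50 of paclitaxel / IC50 of the combination. Interaction was scored by the combination index method (median effect, multiple drug effect equation).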

[2] = target: T1, ATP-dependent translocase ABCB1; test: Reversal of MDR1-mediated paclitaxel resistance in multidrug resistant human NCI-H460 cells assessed as combination index at 2.5 uM after 72 hrs by SRB assay; assay type: cell-based; details: nci-h460, 72 h; how it was run: as §1
[3] = target: T1, ATP-dependent translocase ABCB1; test: Reversal of MDR1-mediated paclitaxel resistance in multidrug resistant human NCI-H460 cells assessed as combination index at 5 uM after 72 hrs by SRB assay; assay type: cell-based; details: nci-h460, 72 h; how it was run: as §1
[4] = target: T1, ATP-dependent translocase ABCB1; test: Reversal of MDR1-mediated doxorubicin resistance in multidrug resistant human NCI-H460 cells assessed as combination index at 5 uM after 72 hrs by SRB assay; details: nci-h460, 72 h
NCI-H460 [5] = test: Anticancer activity against human NCI-H460 cells after 72 hrs by SRB assay; assay type: functional, cell-based; details: NCI-H460, 72 h
How it was run: (§2)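 Cells were seeded in 96-well plates and left overnight: NCI-H460 and DLD-1 at 2000 cells/well, U-87 MG and NCI-H460/R at 4000 cells/well. NCI-H460/R was selected from NCI-H460 and kept in 100 nM doxorubicin. Compound exposure lasted 72 h. Cellular protein was stained with sulforhodamine B, and IC50 was obtained by linear regression.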

NCI-H460 [6] = test: Anticancer activity against multidrug resistant human NCI-H460 cells after 72 hrs by SRB assay; assay type: functional, cell-based; details: NCI-H460, 72 h; how it was run: as §2
DLD-1 = test: Anticancer activity against human DLD1 cells after 72 hrs by SRB assay; assay type: functional, cell-based; details: DLD-1, 72 h; how it was run: as §2
[7] = Anticancer activity against human U87MG cells after 72 hrs by SRB assay; assay type: functional, cell-based, U-87MG ATCC; details: U-87 MG; how it was run: as §2
[8] = target: T1, ATP-dependent translocase ABCB1; test: Reversal of MDR1-mediated paclitaxel resistance in multidrug resistant human NCI-H460 cells assessed as Rho123 accumulation at 20 uM after 30 mins by FACScalibur flow cytometry relative to control; assay type: cell-based; details: nci-h460, 0.5 h
How it was run: (§3)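 NCI-H460/R cells were grown to 80% confluence, trypsinized and resuspended in medium containing Rho123. They were treated with compound at 5 or 20 μM for 30 min at 37 °C in 5% CO2, and Rho123 fluorescence (FL2-H) was read by flow cytometry. FAR = FL2-H of treated MDR cells / FL2-H of untreated MDR control.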

[9] = target: T1, ATP-dependent translocase ABCB1; test: Reversal of MDR1-mediated paclitaxel resistance in human NCI-H460 cells assessed as ratio of compound IC50 to IC50 of paclitaxel at 2.5 uM after 72 hrs by SRB assay; assay type: cell-based; details: nci-h460, 72 h
How it was run: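 Growth was read by SRB assay. Relative reversion = IC50 of paclitaxel / IC50 of the combination. Interaction was scored by the combination index method (median effect, multiple drug effect equation).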

[10] = target: T1, ATP-dependent translocase ABCB1; test: Reversal of MDR1-mediated paclitaxel resistance in multidrug resistant human NCI-H460 cells assessed as Rho123 accumulation at 5 uM after 30 mins by FACScalibur flow cytometry relative to control; assay type: cell-based; details: nci-h460, 0.5 h; how it was run: as §3
[11] = target: T1, ATP-dependent translocase ABCB1; test: Reversal of MDR1-mediated paclitaxel resistance in human NCI-H460 cells assessed as ratio of compound IC50 to IC50 of paclitaxel at 1 uM after 72 hrs by SRB assay; assay type: cell-based; details: nci-h460, 72 h; how it was run: as §1
[12] = target: T1, ATP-dependent translocase ABCB1; test: Reversal of MDR1-mediated doxorubicin resistance in human NCI-H460 cells assessed as ratio of compound IC50 to IC50 of paclitaxel at 5 uM after 72 hrs by SRB assay; assay type: cell-based; details: nci-h460, 72 h, in the assay text read “IC50 of doxorubicin” for “IC50 of paclitaxel”
How it was run: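 NCI-H460/R cells received 5 μM compound simultaneously with 0.055 μM doxorubicin for 72 h, read by SRB. Relative reversion = IC50 of doxorubicin alone / IC50 of the combination. Values are the mean ± standard deviation of five independent experiments, with IC50 by linear regression.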

T1 sequence (P08183 whole entry): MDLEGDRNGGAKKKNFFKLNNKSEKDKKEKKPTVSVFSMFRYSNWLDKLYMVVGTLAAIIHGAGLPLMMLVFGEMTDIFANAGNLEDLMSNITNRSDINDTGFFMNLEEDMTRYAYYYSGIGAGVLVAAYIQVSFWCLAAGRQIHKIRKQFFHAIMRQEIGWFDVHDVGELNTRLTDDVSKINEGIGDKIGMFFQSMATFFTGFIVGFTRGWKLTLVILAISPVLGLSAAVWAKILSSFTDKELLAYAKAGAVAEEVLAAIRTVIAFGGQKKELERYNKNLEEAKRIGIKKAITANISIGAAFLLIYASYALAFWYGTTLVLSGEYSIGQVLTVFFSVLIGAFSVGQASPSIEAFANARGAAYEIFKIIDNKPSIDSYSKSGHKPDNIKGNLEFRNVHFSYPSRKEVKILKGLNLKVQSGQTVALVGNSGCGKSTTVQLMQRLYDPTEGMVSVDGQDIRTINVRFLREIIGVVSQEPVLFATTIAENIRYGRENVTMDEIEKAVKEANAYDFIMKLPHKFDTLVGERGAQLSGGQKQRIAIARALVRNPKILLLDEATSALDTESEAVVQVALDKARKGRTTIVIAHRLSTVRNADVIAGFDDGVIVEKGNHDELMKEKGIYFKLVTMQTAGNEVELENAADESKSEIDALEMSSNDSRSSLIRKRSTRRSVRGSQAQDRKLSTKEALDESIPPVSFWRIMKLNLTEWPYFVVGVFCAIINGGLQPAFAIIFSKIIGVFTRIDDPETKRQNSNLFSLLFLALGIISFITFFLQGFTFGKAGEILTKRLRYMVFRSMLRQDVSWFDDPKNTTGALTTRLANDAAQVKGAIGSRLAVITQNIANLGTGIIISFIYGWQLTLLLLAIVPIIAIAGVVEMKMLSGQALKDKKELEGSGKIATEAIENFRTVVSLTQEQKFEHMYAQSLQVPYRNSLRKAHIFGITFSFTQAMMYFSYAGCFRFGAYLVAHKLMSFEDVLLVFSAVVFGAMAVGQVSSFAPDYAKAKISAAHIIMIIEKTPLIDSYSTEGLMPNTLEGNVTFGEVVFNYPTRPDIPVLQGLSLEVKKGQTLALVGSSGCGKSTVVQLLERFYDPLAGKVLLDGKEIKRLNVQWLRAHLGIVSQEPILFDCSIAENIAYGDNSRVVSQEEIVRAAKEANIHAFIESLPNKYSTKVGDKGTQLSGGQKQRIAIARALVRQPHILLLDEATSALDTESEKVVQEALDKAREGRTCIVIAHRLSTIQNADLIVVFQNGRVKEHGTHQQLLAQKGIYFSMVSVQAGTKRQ

Structure (SMILES)	fractional inhibitory concentration index (FICI) [1]	fractional inhibitory concentration index (FICI) [2]	fractional inhibitory concentration index (FICI) [3]	fractional inhibitory concentration index (FICI) [4]	IC30 (NCI-H460 [5]) [µM]	IC50 (NCI-H460 [5]) [µM]	IC30 (NCI-H460 [6]) [µM]	IC50 (NCI-H460 [6]) [µM]	IC30 (DLD-1) [µM]	IC50 (DLD-1) [µM]	IC30 [7] [µM]	IC50 [7] [µM]	Ratio [8]	Ratio IC50 [9]	Ratio [10]	Ratio IC50 [11]	Ratio IC50 [12]
COc1ccc(CCN(C)CCCC(C#N)(c2ccc(OC)c(OC)c2)C(C)C)cc1OC (stereo not drawn)	< 1	< 0.5	< 0.5	< 0.5	–	–	–	–	–	–	–	–	–	–	–	–	–
CC1=C[C@@H]2[C@H](C1=O)[C@H](O)C(C)=C[C@H]1[C@@H]3C(C)(C)[C@]3(OC(=O)C(C)C)[C@H](OC(=O)c3ccccc3)[C@@H](C)[C@]21O [EUPHODENDRIANE A]	–	–	–	–	7	14.3	15.7	26	13.3	27.4	33.2	60.1	–	–	–	–	–
C=C1[C@@H](OC(=O)C(C)C)[C@@H](OC(C)=O)[C@@H](OC(=O)c2cccnc2)C(C)(C)/C=C/[C@@H](C)C(=O)[C@@]2(O)C[C@H](C)[C@H](OC(=O)CC)[C@@H]2[C@H]1OC(C)=O [EUPHODENDROPHANE A]	< 0.5	< 1	< 0.5	< 0.5	31	46.6	26.6	44.8	7.3	59.3	74.7	155	3.2	19	2.1	3	19
C=C1[C@@H](OC(=O)C(C)C)[C@@H](OC(C)=O)[C@@H](OC(=O)c2cccnc2)C(C)(C)/C=C/[C@@H](C)C(=O)[C@@]2(O)C[C@H](C)[C@H](OC(=O)C(C)C)[C@@H]2[C@H]1OC(C)=O [EUPHODENDROPHANE B]	< 1	< 1	< 0.5	< 0.5	6.1	16.2	3.9	17.2	4.8	22.1	6.8	108	3	25	1.9	11	28
C=C1[C@@H](OC(C)=O)[C@@H](OC(=O)c2ccccc2)[C@@H](OC(C)=O)C(C)(C)/C=C/[C@@H](C)C(=O)[C@@]2(O)C[C@H](C)[C@H](OC(=O)C(C)C)[C@@H]2[C@H]1OC(C)=O [EUPHODENDROPHANE D]	–	–	–	–	11.7	21.3	14.6	30.1	14.2	42.7	10.4	52.6	–	–	–	–	–
C=C1[C@@H](OC(=O)C(C)C)[C@@H](OC(=O)c2ccccc2)[C@@H](OC(C)=O)C(C)(C)/C=C/[C@@H](C)C(=O)[C@@]2(O)C[C@H](C)[C@H](OC(=O)CC)[C@@H]2[C@H]1OC(C)=O [EUPHODENDROPHANE E]	–	–	–	–	8.3	21.9	15.2	49.8	13.7	37.9	14.1	73.1	–	–	–	–	–
CC(=O)OC/C1=C/[C@H]2[C@@H](OC(C)=O)[C@](C)(OC(C)=O)C[C@]2(OC(C)=O)C(=O)[C@H](C)/C=C/C(C)(C)[C@H](OC(=O)c2cccnc2)[C@H](OC(C)=O)[C@@H]1OC(=O)C(C)C [EUPHODENDROPHANE F]	–	–	–	–	4.8	14.8	51.9	90.8	38.8	75.3	27.3	65.5	–	–	–	–	–
CC(=O)O[C@H]1C(=O)[C@@]2(C)[C@H]([C@H](OC(=O)c3ccccc3)[C@]3(O)C[C@H](OC(=O)[C@H](O)[C@@H](NC(=O)c4ccccc4)c4ccccc4)C(C)=C1C3(C)C)[C@]1(OC(C)=O)CO[C@@H]1C[C@@H]2O [PACLITAXEL]	–	–	–	–	0.0036	0.0094	0.44	2.08	0.023	0.039	0.049	0.09	–	–	–	–	–
